In brackets after ≈: the same amount, converted by molar mass.

One test concerns Human alphaherpesvirus 1. Kind of test: Minimum inhibitory concentration required to reduce herpes simplex virus-1 (HSV-1 (KOS)) virus-induced cytopathicity by 50%. In kind it is functional.
Conditions: not given
`O=c1[nH]c(=O)n([C@H]2C[C@H](O)[C@@H](CO)O2)cc1-c1ccc(I)s1` had an MIC of 0.04 µg/mL (≈ 0.0917 µM).

The next test concerns Human alphaherpesvirus 2. Description: Minimum inhibitory concentration required to reduce herpes simplex virus-2 (HSV-2 (G)) virus-induced cytopathicity by 50%. Format: functional.
Conditions: not given
Compound `O=c1[nH]c(=O)n([C@H]2C[C@H](O)[C@@H](CO)O2)cc1-c1ccc(I)s1` returned an MIC of over 40 µg/mL.

A further test concerns Human alphaherpesvirus 1. Description: Minimum inhibitory concentration required to reduce thymidine kinase deficient-HSV-1 (B2006) virus-induced cytopathicity by 50%. In kind it is functional.
Conditions: not given
`O=c1[nH]c(=O)n([C@H]2C[C@H](O)[C@@H](CO)O2)cc1-c1ccc(I)s1` returned an MIC of over 40 µg/mL.

The next test has as its system Vaccinia virus. Kind of test: Minimum inhibitory concentration required to reduce vaccinia virus (VV) virus-induced cytopathicity by 50%. In kind it is functional. The settings on record: Orthopoxvirus vaccinia.
In the case of `O=c1[nH]c(=O)n([C@H]2C[C@H](O)[C@@H](CO)O2)cc1-c1ccc(I)s1`, the MIC was over 40 µg/mL.

Tested on in the next test: not listed separately
Kind of test: Minimum inhibitory concentration required to reduce virus-induced cell growth by 50%. Format: functional. Particulars: Homo sapiens.
The compound `O=c1[nH]c(=O)n([C@H]2C[C@H](O)[C@@H](CO)O2)cc1-c1ccc(I)s1` returned an MIC of over 50 µg/mL.

For another test, the system named is Human alphaherpesvirus 1. Kind of test: Minimum inhibitory concentration required to reduce thymidine kinase deficient-HSV-1 (VMW 1837) virus-induced cytopathicity by 50%. Format: functional.
Conditions: not given
With `O=c1[nH]c(=O)n([C@H]2C[C@H](O)[C@@H](CO)O2)cc1-c1ccc(I)s1`, the MIC was over 40 µg/mL.

Another test deals with Human alphaherpesvirus 3. Description: Minimum inhibitory concentration required to reduce TK-VZV (07-1) virus-induced cytopathicity by 50%. Format: functional.
Conditions: not given
Compound `O=c1[nH]c(=O)n([C@H]2C[C@H](O)[C@@H](CO)O2)cc1-c1ccc(I)s1` had an MIC of 10 µg/mL (≈ 22.9 µM).

The next test relates to Cell line. Kind of test: Minimum concentration required to cause a microscopically detectable alteration of cell morphology. Format: functional. The settings on record: Homo sapiens. In a few lines:
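Cytotoxicity read as the minimum concentration causing a microscopically detectable alteration of normal cell morphology. Cells were human embryonic skin-muscle (E6SM) or human embryonic lung (HEL), seeded in 96-well plates.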
`O=c1[nH]c(=O)n([C@H]2C[C@H](O)[C@@H](CO)O2)cc1-c1ccc(I)s1` had an MIC of 100 µg/mL (≈ 229 µM).

For the next test, the system named is Human alphaherpesvirus 3. Description: Minimum inhibitory concentration required to reduce TK-VZV (YS/R) virus-induced cytopathicity by 50%. In kind it is functional.
Conditions: not given
As to `O=c1[nH]c(=O)n([C@H]2C[C@H](O)[C@@H](CO)O2)cc1-c1ccc(I)s1`, the MIC is 40 µg/mL (≈ 91.7 µM).

The subject of another test is Human alphaherpesvirus 3. Description: Minimum inhibitory concentration required to reduce Varicella-Zoster virus (VZV (Oka)) virus-induced cytopathicity by 50%. Format: functional.
Conditions: not given
With `O=c1[nH]c(=O)n([C@H]2C[C@H](O)[C@@H](CO)O2)cc1-c1ccc(I)s1`, the MIC stood at 0.07 µg/mL (≈ 0.16 µM).

The test system of the next test is Cytomegalovirus. Description: Minimum inhibitory concentration required to reduce cytomegalo virus (CMV (AD-169)) virus-induced cytopathicity by 50%. Format: functional. The settings on record: Human betaherpesvirus 5.
`O=c1[nH]c(=O)n([C@H]2C[C@H](O)[C@@H](CO)O2)cc1-c1ccc(I)s1` had an MIC of over 40 µg/mL.

The test system of another test is Vesicular stomatitis virus. Kind of test: Minimum inhibitory concentration required to reduce VSV virus-induced cytopathicity by 50%. In kind it is functional.
Conditions: not given
In the case of `O=c1[nH]c(=O)n([C@H]2C[C@H](O)[C@@H](CO)O2)cc1-c1ccc(I)s1`, the MIC is over 40 µg/mL.

For another test, the system named is Cytomegalovirus. Kind of test: Minimum inhibitory concentration required to reduce cytomegalo virus (CMV (Davis)) virus-induced cytopathicity by 50%. Format: functional. The settings on record: Human betaherpesvirus 5.
Turning to `O=c1[nH]c(=O)n([C@H]2C[C@H](O)[C@@H](CO)O2)cc1-c1ccc(I)s1`, the MIC is over 40 µg/mL.

The record behind these values is ChEMBL document CHEMBL1126604, “Synthesis and antiviral activity of 5-thien-2-yl-2'-deoxyuridine analogues” (1993).
